The values that follow come from PMC2740628 (Colloids and surfaces. B, Biointerfaces, 2009).

Read-outs that look alike come from different tables or passages of the source.

For one data set, the system named is B16 melanoma cell line. The settings on record: 48 h exposure; cited from earlier work.
The test system of the next data set is human erythrocytes. The conditions noted are these: cited from earlier work.
Data set [1] deals with B16F10 mouse melanoma cell line. The data set can be described thus: MTT-based cytotoxicity test. The settings on record: for EC50: read-out: Cytotoxicity EC50, B16F10, 24 h exposure, MTT, range 1 μM to 250 μM; for Cytotoxicity (in words): B16F10, 24 h, 1 μM to 250 μM. The class given is cell-based. Summed up: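 B16F10 cells were grown in D-MEM with 10% FCS, antibiotics and glutamine at 37 °C, 5% CO2. Cells were seeded at 2.5–3.0 × 10^4/mL and grown for 16–24 h. Compounds were added from DMSO/PBS (DMSO below 1% final) at 1–250 μM for 24 h, with octylthioglucoside as positive control. MTT was applied for 3 h, formazan was dissolved with SDS (pH 5.5) and read at 540 nm the next day. EC50 came from dose-response curves, run in triplicate.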
(In general: Tetrazolium assays rely on reduction of a dye to a coloured formazan, in cell work by metabolically active cells.)

The subject of data set [2] is Rabbit red blood cells. The data set is described as follows: Haemolytic activity test. The class given is cell-based. The conditions noted are these: for EC50: 2 h, 37 °C; for Haemolytic activity (in words): 7 μM to 3.3 mM. Summed up:
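Rabbit erythrocytes (2% in PBS) were tested in PBS alone or in PBS with 20% fetal bovine serum. Compounds were dissolved in DMSO, then PBS (DMSO at most 5% final) and tested from 7 μM to 3.3 mM. After 2 h at 37 °C, cells were pelleted at 700g for 10 min. Released haemoglobin was read at 540 nm. The value reported is the lowest concentration giving 50% haemolysis.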

A short description of data set [3]: DPH steady-state fluorescence anisotropy, membrane partitioning. The settings on record: for Membrane partition coefficient K (DPPC bilayers / aqueous phase): calculated with equation 2 from the depression of Tm, surfactant 0-20 μM; for Effect on phase transition temperature Tm of DPPC (in words): surfactant 0 to 20 μM, DPH-labelled DPPC vesicles. The class given is physicochemical. Summed up:
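DPPC large unilamellar vesicles were made with DPH at a lipid:DPH molar ratio of 500:1 and surfactant at 0–20 μM, mixed in chloroform and dried. They were hydrated in water above 50 °C for 1 h and extruded 15 times at 50 °C. Anisotropy was read at λex 350/λem 452 nm while cooling from 50 °C to 20 °C at 0.2 °C/min. Tm was taken from anisotropy-temperature plots and K from the Tm shift (ΔHm 31.38 kJ·mol-1). Run in triplicate.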

In the next data set the test system is B16F10 cells. The conditions noted are these: cited from earlier work.
Data set [4] relates to Rabbit red blood cells. The settings on record: at 3.3 mM (highest concentration), data reported previously ref 15; cited from earlier work.
[5] abbreviates: read-out: Haemolytic activity EC50 20 % serum, rabbit red blood cells, PBS containing 20% fetal bovine serum.
Setting [6] is: read-out: Haemolytic activity EC50 without serum, rabbit red blood cells 2% in PBS, without serum.
The mark [7] stands for this setting: at 3.3 mM (highest concentration), without serum.

Consider `OC[C@H]1O[C@@H](OCCC(F)(F)C(F)(F)C(F)(F)C(F)(F)C(F)(F)C(F)(F)C(F)(F)C(F)(F)C(F)(F)C(F)(F)F)[C@H](O)[C@@H](O)[C@@H]1O` [3,3,4,4,5,5,6,6,7,7,8,8,9,9,10,10,11,11,12,12,12-heneicosafluoro-dodecyl-β-D-glucopyranoside], for which the “Toxicity at 50 μM (in words)” value in the data set on B16 melanoma cell line was “nontoxic”.
Turning to `CCCCCCCCCCCCO[C@@H]1O[C@H](CO)[C@@H](O[C@H]2O[C@H](CO)[C@@H](O)[C@H](O)[C@H]2O)[C@H](O)[C@H]1O` [C12 maltopyranoside], the “Lowest concentration causing lysis of human erythrocytes” value in the data set with human erythrocytes was 58 µM.
`CCCCCCCCS[C@@H]1O[C@H](CO)[C@@H](O)[C@H](O)[C@H]1O` [OTG, Octylthioglucoside, reference compound]: the EC50 in data set [1] is over 250 µM; with Rabbit red blood cells [2] (setting [5]) it was 3000 µM; with Rabbit red blood cells [2] (setting [6]), 500 µM.
With `OCC1OC(OCCC(F)(F)C(F)(F)C(F)(F)C(F)(F)C(F)(F)C(F)(F)C(F)(F)C(F)(F)C(F)(F)C(F)(F)F)C(O)C(O)C1O` [corresponding β-D-galactopyranoside], in the data set on B16 melanoma cell line, the “Toxicity at 50 μM (in words)” value is reported as “displayed some toxicity”.
As to `CCCCCCCCCCCCCCO[C@H]1O[C@H](CO)[C@@H](O)[C@H](O)[C@H]1O` [α-13b], the EC50 in data set [1] is 53 µM; with Rabbit red blood cells [2] (setting [5]) it was over 3300 µM; in the data set on Rabbit red blood cells [2] (setting [6]), 2500 µM. Further, the “Haemolysis, percentage in parentheses after >3.3 mM, 20 % serum” value in the data set with Rabbit red blood cells [2] (at 3.3 mM (highest concentration), 20 % serum) stood at 30%.
With `CCCCCCCCCCCCCCCCO[C@H]1O[C@H](CO)[C@@H](O)[C@H](O)[C@H]1O` [α-13d], the values for the EC50 (in data set [1]; in the data set on Rabbit red blood cells [2] (setting [5]); in the data set on Rabbit red blood cells [2] (setting [6])) were 70 µM, over 3300 µM and over 3300 µM, respectively. Further, the “Haemolysis, percentage in parentheses after >3.3 mM, without serum” value (shortened to “Haemolysis, percentage … without serum”) in the data set with Rabbit red blood cells [2] (setting [7]) is 20%.
As to `CCCCCCCCCCCCCCCCCO[C@H]1O[C@H](CO)[C@@H](O)[C@H](O)[C@H]1O` [α-13e], the EC50 was 37 µM in data set [1], over 3300 µM in the data set on Rabbit red blood cells [2] (setting [5]) and over 3300 µM with Rabbit red blood cells [2] (setting [6]). The “Haemolysis, percentage … without serum” value in the data set with Rabbit red blood cells [2] (setting [7]) is 25%.
On to `CCCCCCCCCCCCCCCCCCCO[C@H]1O[C@H](CO)[C@@H](O)[C@H](O)[C@H]1O` [α-13g, nonadecyl α-D-glucopyranoside], for which the “Cytotoxicity (in words)” value in data set [1] is listed as “did not show a cytotoxic effect”. In addition, the results for the EC50 (in data set [1]; in the data set with Rabbit red blood cells [2] (setting [5]); in the data set with Rabbit red blood cells [2] (setting [6])) were over 250 µM, over 3300 µM and over 3300 µM, respectively. The “Haemolytic activity (in words)” value in the data set on Rabbit red blood cells [2] (rabbit red blood cells) is on record as “not haemolytic”.
With `CCCCCCCO[C@@H]1O[C@H](CO)[C@@H](O)[C@H](O)[C@H]1O` [β-13a, Heptyl-β-D-glucopyranoside], the “Cytotoxicity (in words)” value in data set [1] was “insignificant”. The EC50 is over 250 µM in data set [1], over 3300 µM in the data set on Rabbit red blood cells [2] (setting [5]) and over 3300 µM in the data set on Rabbit red blood cells [2] (setting [6]). In the data set with Rabbit red blood cells [2] (rabbit red blood cells), the “Haemolytic activity (in words)” value is on record as “essentially nonhaemolytic”. The “Membrane partition coefficient K (DPPC bilayers / aqueous phase)” value in data set [3] was 4.61×10^4. For the same compound, the “Effect on phase transition temperature Tm of DPPC (in words)” value (“Effect” below) in data set [3] is on record as “decreased the phase transition temperature of DPPC only slightly”.
For `CCCCCCCCCCCCCCCCO[C@@H]1O[C@H](CO)[C@@H](O)[C@H](O)[C@H]1O` [β-13d, hexadecyl β-D-glucopyranoside], in data set [3], the “Membrane partition coefficient K (DPPC bilayers / aqueous phase)” value was 2.78×10^5 and the “Effect” value is “decreased linearly over the entire concentration range investigated”.
As for `CCCCCCCCCCCCCCCCCO[C@@H]1O[C@H](CO)[C@@H](O)[C@H](O)[C@H]1O` [β-13e], in the data set with B16F10 cells, the “Apoptosis (in words)” value is listed as “induced apoptosis”. Moreover, in the data set on Rabbit red blood cells [4], the “Haemolysis, percentage in parentheses after >3.3 mM, 20 % serum” value is recorded as 5%.
Consider `CCCCCCCO[C@@H]1O[C@H](CO)[C@H](O)[C@H](O)[C@H]1O` [β-15a], for which the EC50 in data set [1] was over 250 µM; in the data set on Rabbit red blood cells [2] (setting [5]), over 3300 µM; in the data set on Rabbit red blood cells [2] (setting [6]) it was over 3300 µM.
Consider `CCCCCCCCCCCCCCCCO[C@@H]1O[C@H](CO)[C@H](O)[C@H](O)[C@H]1O` [β-15b, hexadecyl β-D-galactopyranoside], for which the values for the EC50 (in data set [1]; with Rabbit red blood cells [2] (setting [5]); with Rabbit red blood cells [2] (setting [6])) were over 250 µM, over 3300 µM and over 3300 µM, respectively. Further, the “Haemolysis, percentage … without serum” value with Rabbit red blood cells [2] (setting [7]) is 40%. Further, in data set [3], the “Membrane partition coefficient K (DPPC bilayers / aqueous phase)” value was 5.15×10^5. The “Effect” value in data set [3] is “linear decrease in Tm up to a surfactant concentration of 7 μM and an approximately constant Tm at concentrations ≥ 10 μM”.
In the case of `CCCCCCCCCCCCCCCCO[C@@H]1O[C@H](CO)[C@@H](O[C@H]2O[C@H](CO)[C@@H](O)[C@H](O)[C@H]2O)[C@H](O)[C@H]1O` [β-17b], the EC50 is 67 µM in data set [1], 150 µM in the data set on Rabbit red blood cells [2] (setting [5]) and 30 µM with Rabbit red blood cells [2] (setting [6]). The “Haemolytic activity (in words)” value with Rabbit red blood cells [2] (rabbit red blood cells) is on record as “most haemolytic compound under investigation”.

As a reminder, the EC50 is the concentration at which the effect is half-maximal.
